# According to ChEMBL document CHEMBL3259650, “Synthesis of symmetrically substituted 3,3-dibenzyl-4-hydroxy-3,4-dihydro-1H-quinolin-2-ones, as novel quinoline derivatives with antibacterial activity” (Eur J Med Chem, 2014):
# Activity calls are given as the source filed them. No cut-off for these calls is given here.
# Columns and labels:
# [1] = tested on: Shigella sonnei; test: Antibacterial activity against Shigella sonnei ATCC 15305; type: functional
# [2] = tested on: Salmonella typhimurium; test: Antibacterial activity against Salmonella typhimurium ATCC 14028; type: functional, Salmonella enterica subsp. enterica serovar Typhimurium
# Method in brief: (§1)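 MIC determined by broth microdilution in casein soy broth (pH 7.3) at an inoculum of 10^5 CFU/mL, incubated 24 h at 37 C. Levofloxacin was the comparator and controls were run alongside. Samples were tested in quadruplicate.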
# [3] = tested on: Bacillus spizizenii; test: Antibacterial activity against Bacillus subtilis ATCC 6633 assessed as growth inhibition after 24 hrs by micro dilution method; type: functional; conditions: ATCC 6633, 24 h; method in brief: as §1
# [4] = tested on: Enterococcus sp.; test: Antibacterial activity against Enterococcus sp. ATCC 6589; type: functional
# [5] = tested on: Enterococcus sp.; test: Antibacterial activity against Enterococcus sp. ATCC 6589 assessed as growth inhibition by measuring turbidity of medium at MIC measured over 10 hrs by microplate reader analysis; type: functional, organism-based
# Method in brief: (§2)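 Overnight casein soy broth cultures (37 C) were centrifuged, resuspended in fresh medium and adjusted to about 5 10^7 cells/mL (OD620 0.2). Cells were grown in microplate wells to mid-log phase, then twofold serial dilutions of the test agents in fresh medium were added. OD620 was read every 15 min at 23 C for 10 h, with 30 s shaking between reads. Runs were in quadruplicate.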
# [6] = tested on: Morganella morganii; test: Antibacterial activity against Morganella morganii ATCC 8019; type: functional
# [7] = tested on: Escherichia coli; test: Antibacterial activity against Escherichia coli ATCC 25922; type: functional
# [8] = tested on: Morganella morganii; test: Antibacterial activity against Morganella morganii ATCC 8019 assessed as growth inhibition after 24 hrs by micro dilution method; type: functional; conditions: ATCC 8019, 24 h; method in brief: as §1
# [9] = tested on: Klebsiella aerogenes; test: Antibacterial activity against Enterobacter aerogenes ATCC 13048 assessed as growth inhibition after 24 hrs by micro dilution method; type: functional; conditions: ATCC 13048, 24 h; method in brief: as §1
# [10] = tested on: Enterococcus sp.; test: Antibacterial activity against Enterococcus sp. ATCC 6589 assessed as growth inhibition after 24 hrs by micro dilution method; type: functional; conditions: ATCC 6589, 24 h; method in brief: as §1
# [11] = tested on: Salmonella typhimurium; test: Antibacterial activity against Salmonella typhimurium ATCC 14028 assessed as growth inhibition after 24 hrs by micro dilution method; type: functional, Salmonella enterica subsp. enterica serovar Typhimurium; conditions: Salmonella enterica, ATCC 14028, 24 h; method in brief: as §1
# [12] = tested on: Shigella sonnei; test: Antibacterial activity against Shigella sonnei ATCC 15305 assessed as growth inhibition after 24 hrs by micro dilution method; type: functional; conditions: ATCC 15305, 24 h; method in brief: as §1
# [13] = tested on: Staphylococcus aureus; test: Antibacterial activity against Staphylococcus aureus ATCC 6538p assessed as growth inhibition after 24 hrs by micro dilution method; type: functional; method in brief: as §1
# [14] = tested on: Staphylococcus aureus; test: Antibacterial activity against Staphylococcus aureus ATCC 6538p; type: functional; method in brief: as §1
# [15] = tested on: Escherichia coli; test: Antibacterial activity against Escherichia coli ATCC 25922 assessed as growth inhibition after 24 hrs by micro dilution method; type: functional; conditions: ATCC 25922, 24 h; method in brief: as §1
# [16] = tested on: Morganella morganii; test: Antibacterial activity against Morganella morganii ATCC 8019 assessed as growth inhibition by measuring turbidity of medium at >= MIC measured over 10 hrs by microplate reader analysis; type: functional, organism-based; method in brief: as §2
# [17] = tested on: Pseudomonas aeruginosa; test: Antibacterial activity against Pseudomonas aeruginosa ATCC […] assessed as growth inhibition after 24 hrs by micro dilution method; type: functional; method in brief: as §1
# [18] = tested on: Enterococcus sp.; test: Antibacterial activity against Enterococcus sp. ATCC 6589 assessed as growth inhibition by measuring turbidity of medium at 3.12 ug/mL measured after 3 hrs by microplate reader analysis; type: functional, organism-based; method in brief: as §2
SMILES,MLC [1] [µg/mL],MLC [2] [µg/mL],MIC [3] [µg/mL],MLC [4] [µg/mL],growth inhibition (GI) [5],MLC [6] [µg/mL],MLC [7] [µg/mL],MIC [8] [µg/mL],MIC [9] [µg/mL],MIC [10] [µg/mL],MIC [11] [µg/mL],MIC [12] [µg/mL],MIC [13] [µg/mL],MLC [14] [µg/mL],MIC [15] [µg/mL],growth inhibition (GI) [16],MIC [17] [µg/mL],growth inhibition (GI) [18]
O=C1Nc2ccc(Cl)cc2C(O)C1(Cc1ccc(Cl)cc1)Cc1ccc(Cl)cc1 (stereo not drawn),12.5,100,3.12,50,Active,6.25,50,6.25,50,6.25,50,3.12,3.12,12.5,3.12,Active,50,
Cc1ccc2c(c1)C(O)C(Cc1ccccc1)(Cc1ccccc1)C(=O)N2 (stereo not drawn),>200,,50,,,,>200,,,,,50,50,>200,25,,100,
O=C1N(Cc2ccc(Cl)cc2)c2ccc(Cl)cc2C(O)C1(Cc1ccc(Cl)cc1)Cc1ccc(Cl)cc1 (stereo not drawn),100,,> 100,,,,>100,,,,,50,50,100,50,,50,
O=C1Nc2ccc(Cl)cc2C(O)C1(Cc1ccccc1)Cc1ccccc1 (stereo not drawn),>200,,12.5,,,,200,,,,,12.5,25,>200,12.5,,50,
O=C1Nc2ccccc2C(O)C1(Cc1ccccc1Cl)Cc1ccccc1Cl (stereo not drawn),200,,12.5,,,,200,,,,,12.5,12.5,200,12.5,,100,inactive
CN1C(=O)C(Cc2ccccc2)(Cc2ccccc2)C(O)c2ccccc21 (stereo not drawn),>200,,50,,,,>200,,,,,100,100,>200,50,,100,
O=C1N(Cc2ccccc2)c2ccccc2C(O)C1(Cc1ccccc1)Cc1ccccc1 (stereo not drawn),>200,,100,,,,>200,,,,,200,100,>200,100,,> 200,
O=C1Nc2ccccc2C(O)C1(Cc1ccccc1)Cc1ccccc1 (stereo not drawn),>200,,100,,,,>200,,,,,50,50,>200,100,,100,
CCN1C(=O)C(Cc2ccccc2)(Cc2ccccc2)C(O)c2ccccc21 (stereo not drawn),>200,,12.5,,,,>200,,,,,200,100,>200,100,,100,
COc1ccc2c(c1)C(O)C(Cc1ccccc1)(Cc1ccccc1)C(=O)N2 (stereo not drawn),>200,,50,,,,>200,,,,,100,100,>200,100,,100,
CCOC(=O)CN1C(=O)C(Cc2ccccc2)(Cc2ccccc2)C(O)c2ccccc21 (stereo not drawn),,,> 200,,,,>200,,,,,> 200,> 200,,100,,> 200,
O=C1Nc2ccc(F)cc2C(O)C1(Cc1ccccc1)Cc1ccccc1 (stereo not drawn),>200,,25,,,,>200,,,,,25,50,>200,25,,50,
COc1cccc2c1NC(=O)C(Cc1ccccc1)(Cc1ccccc1)C2O (stereo not drawn),>200,,100,,,,>200,,,,,100,100,>200,100,,100,
O=C1Nc2ccccc2C(O)C1(Cc1ccc(Cl)cc1)Cc1ccc(Cl)cc1 (stereo not drawn),100,,1.56,,,,25,,,,,6.25,6.25,100,1.52,,100,
COc1ccc(CC2(Cc3ccc(OC)cc3)C(=O)Nc3ccccc3C2O)cc1 (stereo not drawn),>200,,100,,,,>200,,,,,100,100,200,100,,100,
